Measurements published in ChEMBL document CHEMBL1165950, “Design and synthesis of new potent anticancer pyrazoles with high FLT3 kinase inhibitory selectivity” (Bioorg Med Chem, 2010).

Columns and labels:
Assay type in all cases: functional
OVCAR-5 [1] = assay: Cytotoxicity against human OVCAR5 cells assessed as cell growth at 10 uM after 48 hrs by sulforhodamine B assay; details: OVCAR-5, 48 h, read-out: Activity
BT-549 [2] = assay: Cytotoxicity against human BT549 cells assessed as cell growth at 1 uM after 48 hrs by sulforhodamine B assay; details: BT-549, 48 h, read-out: Activity
Method in brief: (§1)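 NCI-60 five-dose screen. Cells were grown in RPMI 1640 with 5% FBS and 2 mM L-glutamine, plated at 5000–40,000 cells/well and preincubated for 24 h. Time-zero plates were TCA-fixed. DMSO-solubilized drug was added at five concentrations (10-fold or ½-log serial dilutions) for 48 h at 37 °C, 5% CO2. Cells were TCA-fixed, stained with 0.4% SRB and read at 515 nm. Percent growth used time-zero, control and test absorbances.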

OVCAR-5 [3] = assay: Cytotoxicity against human OVCAR5 cells assessed as cell growth at 100 nM after 48 hrs by sulforhodamine B assay; details: OVCAR-5, 48 h, read-out: Activity
A498 = assay: Cytotoxicity against human A498 cells assessed as cell growth at 10 uM after 48 hrs by sulforhodamine B assay; details: A498, 48 h, read-out: Activity; method in brief: as §1
HOP-92 = assay: Cytotoxicity against human HOP92 cells assessed as cell growth at 0.01 uM after 48 hrs by sulforhodamine B assay; details: HOP-92, 48 h, read-out: Activity
Malme-3M = assay: Cytotoxicity against human MALME-3M cells assessed as cell growth at 10 uM; details: read-out: Activity
Method in brief: (§2)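 NCI-60 screen: cells grown in RPMI 1640 with 5% FBS and 2 mM L-glutamine, plated at 5000–40,000 cells/well according to doubling time, and preincubated 24 h at 37 °C, 5% CO2. The single 10 µM dose (DMSO stock) was added, then incubated 48 h. Cells were TCA-fixed and stained with 0.4% SRB, read at 515 nm, and growth % calculated against time-zero and control plates.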

ACHN = assay: Cytotoxicity against human ACHN cells assessed as cell growth at 10 uM; details: read-out: Activity
Method in brief: (§3)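 Single-dose NCI-60 screen at 10 µM. Cells were grown in RPMI 1640 with 5% FBS and 2 mM L-glutamine, then treated for 48 h at 37 °C. Protein was measured by SRB staining with absorbance at 515 nm. Percentage growth was recorded, and inhibition percentage was calculated as 100 minus growth percentage.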

NCI-H322M [4] = assay: Cytotoxicity against human NCI-H322M cells assessed as cell growth at 10 uM; details: read-out: Activity; method in brief: as §2
UO-31 = assay: Cytotoxicity against human UO31 cells assessed as cell growth at 100 nM after 48 hrs by sulforhodamine B assay; details: UO-31, 48 h, read-out: Activity
OVCAR-4 = assay: Cytotoxicity against human OVCAR4 cells assessed as cell growth at 10 uM; details: read-out: Activity; method in brief: as §2
M14 = assay: Cytotoxicity against human M14 cells assessed as cell growth at 10 uM after 48 hrs by sulforhodamine B assay; details: M14, 48 h, read-out: Activity
NCI-H322M [5] = assay: Cytotoxicity against human NCI-H322M cells assessed as cell growth at 10 uM after 48 hrs by sulforhodamine B assay; details: read-out: Activity
SK-MEL-28 = assay: Cytotoxicity against human SK-MEL-28 cells assessed as cell growth at 0.01 uM after 48 hrs by sulforhodamine B assay; details: SK-MEL-28, 48 h, read-out: Activity
EKVX = assay: Growth inhibition of human EKVX cells after 48 hrs by sulforhodamine B assay
Method in brief: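 NCI five-dose SRB assay in RPMI 1640 with 5% FBS and 2 mM L-glutamine. Cells were preincubated 24 h, then exposed 48 h at 37 °C to five concentrations (10-fold or half-log serial dilutions from DMSO stocks). TCA fixation, SRB staining, and absorbance at 515 nm followed. IC50 was taken where [(Ti−Tz)/(C−Tz)]×100 = 50, with Tz as time-zero cell density.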

SF-539 = assay: Cytotoxicity against human SF539 cells assessed as cell growth at 10 uM after 48 hrs by sulforhodamine B assay; details: SF-539, 48 h, read-out: Activity
SN12C = assay: Cytotoxicity against human SN12C cells assessed as cell growth at 0.001 uM after 48 hrs by sulforhodamine B assay; details: read-out: Activity
TK-10 = assay: Growth inhibition of human TK10 cells after 48 hrs by sulforhodamine B assay; details: TK-10, 48 h
Method in brief: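 NCI 60-cell screen, five-dose mode. Cells grown in RPMI 1640 with 5% FBS and 2 mM L-glutamine and plated at 5000-40,000 cells/well according to doubling time. After 24 h preincubation, a Tz plate was TCA-fixed. Five concentrations (10-fold or 1/2 log dilutions) were applied for 48 h at 37 °C. SRB staining read at 515 nm. IC50 taken from [(Ti-Tz)/(C-Tz)]×100 = 50.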

HOP-62 = assay: Cytotoxicity against human HOP62 cells assessed as cell growth at 10 uM; details: read-out: Activity; method in brief: as §3
SF-295 = assay: Cytotoxicity against human SF295 cells assessed as cell growth at 0.001 uM after 48 hrs by sulforhodamine B assay; details: SF-295, 48 h, read-out: Activity
SK-OV-3 [6] = assay: Cytotoxicity against human SKOV3 cells assessed as cell growth at 0.01 uM after 48 hrs by sulforhodamine B assay; details: SK-OV-3, 48 h, read-out: Activity
SNB-75 = assay: Cytotoxicity against human SNB75 cells assessed as cell growth at 10 uM; details: read-out: Activity; method in brief: as §2
SK-OV-3 [7] = assay: Cytotoxicity against human SKOV3 cells assessed as cell growth at 100 nM after 48 hrs by sulforhodamine B assay; details: SK-OV-3, 48 h, read-out: Activity
UACC-257 = assay: Cytotoxicity against human UACC257 cells assessed as cell growth at 10 uM; details: read-out: Activity; method in brief: as §2
OVCAR-3 = assay: Cytotoxicity against human OVCAR-3 cells assessed as cell growth at 100 nM after 48 hrs by sulforhodamine B assay; details: OVCAR-3, 48 h, read-out: Activity
SK-MEL-2 = assay: Cytotoxicity against human SK-MEL-2 cells assessed as cell growth at 0.001 uM after 48 hrs by sulforhodamine B assay; details: SK-MEL-2, 48 h, read-out: Activity
K562 = assay: Cytotoxicity against human K562 cells assessed as cell growth at 10 uM after 48 hrs by sulforhodamine B assay; details: K562, 48 h, read-out: Activity
BT-549 [8] = assay: Cytotoxicity against human BT549 cells assessed as cell growth at 100 nM after 48 hrs by sulforhodamine B assay; details: BT-549, 48 h, read-out: Activity; method in brief: as §1
BT-549 [9] = assay: Cytotoxicity against human BT549 cells assessed as cell growth at 10 uM; details: read-out: Activity; method in brief: as §3
[10] = Growth inhibition of human NCI60 cells at 10 uM after 48 hrs by sulforhodamine B assay relative to control; details: NCI60, 48 h, read-out: GI
Method in brief: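 Single-dose NCI screen at 10 µM across the 60-line panel, 48 h exposure at 37 °C after a 24 h preincubation. Adherent cells were fixed with cold TCA and stained with 0.4% SRB, and absorbance was read at 515 nm. Inhibition % was taken as 100 minus growth %, and the mean across all lines was reported.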

[11] = read-out: LC50 (the source's name)

**Q.** With `Cc1cc(O)cc(-c2nn(CC#N)cc2-c2ccnc(-c3ccc(Oc4ccccc4)cc3)c2)c1` as the compound, how does the growth at 10 µM (OVCAR-5 [1]) read?
**A.** -89%

**Q.** What about the growth at 1 µM (BT-549 [2]) of the same compound?
**A.** 4%

**Q.** What about the growth at 0.1 µM (OVCAR-5 [3]) of the same compound?
**A.** 82%

**Q.** What about the growth at 10 µM (A498) of the same compound?
**A.** -92%

**Q.** What about the growth at 0.01 µM (HOP-92) of the same compound?
**A.** 59%

**Q.** And the growth at 10 µM (Malme-3M)?
**A.** 115%

**Q.** And the growth at 10 µM (ACHN)?
**A.** 37.6%

**Q.** What about the growth at 10 µM (NCI-H322M [4]) of the same compound?
**A.** 80.7%

**Q.** What about the growth at 0.1 µM (UO-31) of the same compound?
**A.** 85%

**Q.** And the growth at 10 µM (OVCAR-4)?
**A.** 49.8%

**Q.** What about the growth at 10 µM (M14) of the same compound?
**A.** -94%

**Q.** What about the growth at 10 µM (NCI-H322M [5]) of the same compound?
**A.** -89%

**Q.** And the growth at 0.01 µM (SK-MEL-28)?
**A.** 94%

**Q.** What about the GI50 (EKVX) of the same compound?
**A.** 2160 nM

**Q.** And the TGI (EKVX)?
**A.** 8.95 µM

**Q.** What about the CC50 (EKVX; [11]) of the same compound?
**A.** > 100 µM

**Q.** And the growth at 10 µM (SF-539)?
**A.** -85%

**Q.** And the growth at 0.001 µM (SN12C)?
**A.** 94%

**Q.** And the GI50 (TK-10)?
**A.** 4.25 µM

**Q.** What about the TGI (TK-10) of the same compound?
**A.** 15.1 µM

**Q.** What about the CC50 (TK-10; [11]) of the same compound?
**A.** 43.6 µM

**Q.** And the growth at 10 µM (HOP-62)?
**A.** 99.3%

**Q.** And the growth at 0.001 µM (SF-295)?
**A.** 99%

**Q.** And the growth at 0.01 µM (SK-OV-3 [6])?
**A.** 98%

**Q.** And the growth at 10 µM (SNB-75)?
**A.** 40%

**Q.** What about the growth at 0.1 µM (SK-OV-3 [7]) of the same compound?
**A.** 101%

**Q.** What about the growth at 10 µM (UACC-257) of the same compound?
**A.** 71.7%

**Q.** And the growth at 0.1 µM (OVCAR-3)?
**A.** 93%

**Q.** What about the growth at 0.001 µM (SK-MEL-2) of the same compound?
**A.** 91%

**Q.** What about the growth at 10 µM (K562) of the same compound?
**A.** -2%

**Q.** And the growth at 0.1 µM (BT-549 [8])?
**A.** 84%

**Q.** And the growth at 10 µM (BT-549 [9])?
**A.** 76.1%

**Q.** What about the inhibition of growth at 10 µM [10] of the same compound?
**A.** 46.6%
